# Env fusion inh: inhibitors of HIV Env-mediated cell fusion; HeLa-JRFL Env/CEM21 cell fusion, luciferase; inhibition, % at 12.3 µM; hit rate 1.1% among 360,000;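 active = mean replicate inhibition score of at least 50 and every replicate individually at or above 50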;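 note: 0% = plate neutral controls and 100% = maraviroc near 300 nM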
# ERAP1 inh: blocks human ERAP1 aminopeptidase activity | inhibition, % at 10.7 µM | AID 652197 | recombinant ERAP1, Leu-AMC fluorescence, 60 min | Q9NZ08 | hit rate 0.15% among 340,000;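 active = mean replicate inhibition of at least 30%, or all replicates individually reaching that 30% level; inactive = mean below 30% and not every replicate reaching it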;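 note: 0% = neutral control wells and 100% = L-leucinethiol positive control wells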
# FGF22 binding-1: FGF22 (human) thermal shift binding. recombinant FGF22 thermal shift, SYPRO orange fluorescence; percent of sucrose octasulfate shift, DMSO zero. activity (Tm shift, normalised), % at 9.99 µM. hit rate 1.5% among 340,000. AID 651658;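 active = mean Tm shift, scaled 0 neutral to 100 positive control, at about 1.3% or above, every replicate too, limit read from the data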
# Cneo AK release: causes C. neoformans cell lysis. adenylate kinase release luminescence, 4 h; normalised: neutral wells 0, clomiphene wells 100. lysis activity, % at 15 µM. hit rate 0.2% among 360,000. AID 651654;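 active = mean lysis activity across replicates of at least 80%, whatever share of replicates individually reach that level; inactive = mean lysis activity below 80%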
#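 Material: C. neoformans cells; Schedule: 4 h static compound exposure, 37 °C, read 1 h post-reagent; Measured by: adenylate kinase release luminescence; Read-out: signal increase indicating cell lysis; Controls: Clomiphene as positive lysis control.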
# PGC1a acetyl inh: PGC1a acetylation modulation, inhibitor mode; U2OS PGC1a acetylation, AlphaScreen anti-acetyl-lysine; with virally co-expressed GCN5 acetyltransferase; AID 651687; inhibition, % at 15.6 µM; hit rate 0.17% among 350,000;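 active = every replicate shows inhibition of at least 40%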;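 note: 0% = neutral control wells and 100% = positive control wells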
# Ecoli rRNA inh: selective bacterial rRNA inhibition in E. coli. E. coli WT GFP vs humanized-ribosome RFP mutants, fluorescence, 24 h; active compounds read low; DMSO median 0, no signal -100. GFP signal change (wild-type ribosome), % (no concentration beside the values). hit rate 1.6% among 350,000. AID 720706;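 active = significant combined selectivity score with lowered wild-type GFP, culture density cut under 30%, mutant RFP and density less affected; inactive = any of these conditions unmet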
# FGF22 binding-2: binds human FGF22 shifting its melting temperature. shares compounds with FGF22 binding-1. recombinant FGF22 thermal shift, SYPRO orange fluorescence. thermal shift activity, °C (ΔTm) at 38 µM. hit rate 2% among 1,000. AID 720646;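 active = fitted rise in melting shift crosses a set limit at or below the top valid dose tested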
# FGF22 TSA: binders of human FGF22 by thermal shift; Tm shift (activity), % at 38 µM; shares compounds with FGF22 binding-1; AID 743017; 50 tested, under 10 active; Thermal shift assay, SYPRO orange, melting temperature shift;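 active = compounds whose fitted dose curve of melting temperature shift rises past a set threshold within the tested doses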
# TSA no protein: counter-screen for FGF22 binders: compound-only thermal shift, no protein. hit rate 2% among 1,000. AC50, µM (doses to about 38 µM). shares compounds with FGF22 binding-1. compound-only SYPRO orange thermal shift counter-screen;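 active = rising signal whose fitted curve reaches the 0.54 level within the top valid dose, showing a melting point, actives reach about 13 µM in these data; inactive = the rest, including activity in the opposite direction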; note: value is where the raw curve crosses a fixed level and not half-maximal
# * = called active by the depositor; i = inactive; . = not tested or not shown; ! = not active in a repeat; [ ] = dose if it differs, or a comment. The list is not random: actives were taken first. Their share in the collection is about 3.5%.
SMILES,Env fusion inh,ERAP1 inh,FGF22 binding-1,Cneo AK release,PGC1a acetyl inh,Ecoli rRNA inh,FGF22 binding-2,TSA no protein,others
C/C=C/c1ccc([C@H]2[C@@H](CO)N(C(=O)CC)C23CN(C(=O)c2ccccc2)C3)cc1,.,1.7,1.4*,.,-14.4,-2.8,0.075,i,
N#C[C@H]1[C@H](c2ccccc2-c2ccccc2F)[C@@H](CO)N1C(=O)C1CCC1,.,-0.8,1.4*,.,-6.7,-8.8,0.141[42 µM],i,
Nc1ccn([C@@H]2O[C@H](COS(=O)(=O)O)[C@@H](O)[C@H]2O)c(=O)n1,-16.7,-2.7,0.1,1.1,.,-8.9,.,.,
COc1ccccc1NC(=O)N[C@H]1CC[C@H](CCn2cc(-c3ccccc3OC)nn2)O[C@H]1CO,-2.3[16.7 µM],0.0,1.7*,0.1,5.5,.,-0.098[42 µM],i,
Cc1ccc(C2OC34CCCCCC3C(C#N)(C(=N)O4)C2(C#N)C#N)cc1 (stereo unspecified),14.8,-22.8,0.0,.,.,-5.0,.,.,
COC(=O)COC(=O)c1ccccc1NC(=O)c1ccccc1,1.7,-0.2,0.1,.,.,-9.5,.,.,
O=C(N[C@H]1CC[C@@H](CCNS(=O)(=O)c2ccc(F)cc2)O[C@H]1CO)C1CCCC1,15.3[16.7 µM],-0.6,9.7*,1.1,4.4,-3.3,0.119[42 µM],i,
C[C@@H]1CN([C@@H](C)CO)C(=O)c2cc(Br)cnc2O[C@H]1CN(C)C(=O)C1CC1,7.1,-7.7,2.4*!,-2.0,7.7,1.6,0.093,i,
Cc1[nH]c2ccccc2c1C(=O)CSc1nccc(=O)[nH]1,1.8,.,0.0,.,0.3,5.2,.,.,
CCOC(=O)c1c(C)oc2cc(Br)c(O)c(Br)c12,1.7,.,1.4*,-0.2,-3.7,-33.1,0.025,i,
CCC(c1nnnn1Cc1ccco1)N(CCc1ccccc1)Cc1cc2cc(C)ccc2[nH]c1=O (stereo unspecified),.,.,.,-0.4,-11.5,.,.,.,
CC(=O)c1ccc(NS(=O)(=O)c2ccc(N)cc2)cc1,-19.2,-3.2,25.1*,2.3,-2.9,6.8,-0.036,i,
C=CCn1c(C)cc(-c2csc(NC(=O)CCc3nc4ccccc4c(=O)[nH]3)n2)c1C,11.0,2.6,-0.1,-0.1,.,2.8,.,.,
O=C(COC(=O)c1ccccc1Br)NCCC1=CCCCC1,2.8,-5.6,23.9*,-0.3,6.8,-50.7*,0.053,i,
Cc1ccc(CN2CCNC(=O)C2CC(=O)N2CCN(c3ncccn3)CC2)o1 (stereo unspecified),7.2,-0.8,0.2,0.5,-2.1,4.9,.,.,
Cc1noc(C)c1S(=O)(=O)N(C)C[C@H]1Oc2ccc(NS(C)(=O)=O)cc2C(=O)N([C@H](C)CO)C[C@H]1C,.,-0.5,-0.1,2.8,-0.6,0.6,.,.,
Cc1cccc(N(CC(=O)NCc2ccco2)C(=O)CNS(=O)(=O)c2ccc(F)cc2)c1,9.9,0.8,-0.2,-0.1,-4.0,-3.7,.,.,
Cc1noc(C)c1S(=O)(=O)N(C)C[C@H]1Oc2ccc(NS(=O)(=O)c3cccs3)cc2C(=O)N([C@@H](C)CO)C[C@H]1C,.,0.2,2.1*,-0.3,.,-0.3,0.124,i,
CCN1CCN(C(=O)c2cc3cc(Cl)ccc3[nH]2)CC1,-22.2,-0.4,-0.4,0.5,8.5,3.2,.,.,
O=C(CSc1nnc(-c2ccco2)n1-c1ccccc1)NCc1ccc2c(c1)OCO2,7.8,.,.,7.7,-12.3,.,.,.,
Cc1ccc(NS(=O)(=O)c2cccc(C(=O)NC3CC3)c2)c(C)c1,-8.2,-0.8,0.1,-0.8,.,13.6,.,.,
O=C(Nc1cccc(Cl)c1)c1cccc(Oc2ccc([N+](=O)[O-])cc2Cl)c1,25.6,2.7,0.4,2.9,.,1.5,.,.,
NC(=O)CCS(=O)(=O)c1ccccc1,.,.,.,1.1,19.5,.,.,.,
C[C@@H]1CN([C@H](C)CO)C(=O)Cc2cc(NC(=O)C3CC3)ccc2O[C@H]1CN(C)S(=O)(=O)c1cn(C)cn1,-0.7[16.7 µM],0.6,1.3*,-5.6,6.1,-0.7,0.106,i,
C[C@@H]1CN([C@H](C)CO)C(=O)c2cc(N(C)C)ccc2O[C@@H]1CN(C)CC1CCCCC1,47.0[16.7 µM],-0.4,1.4*,-0.2,-3.0,0.8,0.27[42 µM],i,
SMILES,Env fusion inh,ERAP1 inh,FGF22 binding-1,Cneo AK release,PGC1a acetyl inh,Ecoli rRNA inh,FGF22 binding-2,TSA no protein,others
Cc1c2c(n3c(nc4ccccc43)c1C#N)N(CCN(C)C)CC2,9.8,31.2*,1.4*,.,.,11.3,0.03,i,
CCCS(=O)(=O)c1nc(C)cc(C)c1S(C)(=O)=O,-0.9,-1.0,1.1,.,10.5,24.8,.,.,
Cc1noc(C)c1S(=O)(=O)Nc1ccc2c(c1)CC(=O)N([C@@H](C)CO)C[C@@H](C)[C@@H](CN(C)Cc1ccc(Cl)c(Cl)c1)O2,-30.8[16.7 µM],1.6,1.5*,-3.7,10.5,-4.9,0.113[42 µM],i,
CCC(C)Sc1cc(-c2nc3cc(C)ccn3c2NC2CCCCC2)ccc1OC (stereo unspecified),7.1,-0.9,-0.2,-3.4,-3.7,-1.2,.,.,
O=C(N/N=C/c1ccc[nH]1)c1cc2ccccc2cc1O,-16.0,-0.2,1.8*,-1.4,.,2.6,0.084,i,
O=C(Nc1ccc(Cl)cc1)N[C@@H]1CC[C@@H](CCNS(=O)(=O)c2ccccc2F)O[C@H]1CO,8.2[16.7 µM],0.7,1.6*,-2.3,-1.4,-8.2,0.112[42 µM],i,FGF22 TSA=0.0
C[C@H](CO)N1C[C@H](C)[C@H](CN(C)C(=O)Nc2ccccc2C(F)(F)F)OCc2ccccc2-c2ccccc2C1=O,-67.0[16.7 µM],-1.4,0.0,3.7,-3.0,-0.7,.,.,
COc1ccc(C2=NOC(C(=O)Nc3cc(C)on3)C2)cc1 (stereo unspecified),22.1,-1.0,0.1,0.1,-10.9,5.9,.,.,
COc1ccc(NS(=O)(=O)c2ccc(Cl)c(N)c2)cc1Br,-2.5,-7.5,1.3*,11.7,3.6,-58.9,-0.06,i,
Cn1c(=O)c2c(ncn2CC(=O)NC(C)(C)C)n(C)c1=O,.,-0.5,0.2,0.1,-6.0,-0.4,.,.,
Fc1ccccc1Nc1n[nH]c(=S)s1,-26.4,5.7,1.6*,.,.,3.9,-0.106,i,
COc1ccccc1CNc1ncccn1,13.5,-2.3,-0.1,1.1,-3.8,4.9,.,.,
COC(=O)CN1C(=S)N(c2ccc(F)cc2)C(=O)C1CC(=O)Nc1ccccc1 (stereo unspecified),10.4,-2.1,1.6*,-3.4,-0.3,-6.1,0.007,i,
Fc1cnc(N2CCc3ccccc32)nc1N1CCc2ccccc21,-56.9,.,.,6.5,-0.1,.,.,.,

# Screens: PubChem, Broad Institute
